# Screening results from PubChem.
# Shown are actives, neighbours in structure and some others; about 2% of the full set was active somewhere.
# Insulin prom inh – TRM-6 insulin promoter activity inhibition; TRM-6 cells (human fetal islet line), insulin promoter-eGFP reporter, imaging; reporter expression induced with tamoxifen; actives 0.9% (n = 130,000); AID 1273; inhibition, % at 2 µM;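 active = inhibition above the mean plus 3 SD, with well images judged a real hit on visual review, cut at about 60% in these data, passing the limit was not always enough; inconclusive = inhibition over the cutoff but images rejected on review; inactive = inhibition not above the cutoff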
# Furin inh – human furin inhibition. P09958. purified furin, fluorogenic substrate cleavage. inhibition, % at 20 µM or 30 µM. actives 0.061% (n = 220,000). AID 463115; in the data active = inhibition above about 25%
# Target sequence (P09958 108-714 limits assumed): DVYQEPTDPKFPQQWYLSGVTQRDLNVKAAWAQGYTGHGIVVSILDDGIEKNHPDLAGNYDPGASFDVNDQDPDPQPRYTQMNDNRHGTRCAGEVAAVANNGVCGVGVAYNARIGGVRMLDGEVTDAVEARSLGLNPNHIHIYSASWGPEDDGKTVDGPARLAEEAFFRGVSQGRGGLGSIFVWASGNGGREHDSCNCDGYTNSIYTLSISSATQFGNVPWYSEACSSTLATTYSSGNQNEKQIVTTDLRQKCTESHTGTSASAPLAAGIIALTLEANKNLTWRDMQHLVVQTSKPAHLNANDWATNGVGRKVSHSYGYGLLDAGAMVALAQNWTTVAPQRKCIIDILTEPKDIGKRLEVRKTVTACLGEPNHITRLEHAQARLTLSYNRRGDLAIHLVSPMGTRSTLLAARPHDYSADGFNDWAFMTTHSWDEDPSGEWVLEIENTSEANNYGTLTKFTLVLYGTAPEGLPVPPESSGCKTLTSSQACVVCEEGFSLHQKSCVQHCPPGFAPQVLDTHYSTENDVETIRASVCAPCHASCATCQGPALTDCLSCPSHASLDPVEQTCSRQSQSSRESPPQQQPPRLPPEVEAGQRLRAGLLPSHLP
# Autophagy mod – alters autophagy in cells; calls only at 10 µM (by protocol); actives 0.98% (n = 190,000); MEF GFP-LC3 puncta imaging; test concentration mostly 10 µM;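 active = percentage of spot-positive cells more than 3 SD above its plate mean, without a fluorescence outlier flag or 80% toxicity; inconclusive = no clear call, values can overlap the other calls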
# HSV augment – increases HSV replication in cells | HSV replication augmentation in cells, fold increase | maximum fold increase | actives 0.005% (n = 220,000) | AID 1956; in the data active = maximum fold increase above about 1.5; inconclusive = no clear call, values can overlap the other calls; tested in PC3 cells
# Dynein cargo inh – blocks dynein driven cargo transport along microtubules; z-score, hits read low; actives 0.47% (n = 220,000); 3617.4 mouse cells, GR-EGFP nuclear translocation imaging; test concentration mostly 20 µM; stimulated with dexamethasone, 1 µM; stronger effect = lower value;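 active = plate z-score of nuclear minus cytoplasmic receptor signal below a set negative limit, without overly bright fluorescence or cell loss, cut at about -3.5 in these data, passing the limit was not always enough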;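 note: z-score of nuclear minus cytoplasmic ring GR-EGFP intensity difference per well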
#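 Buffer or medium: tet-free, stripped-serum medium; Also added: dexamethasone, 1.0 µM final; Technique: high-content fluorescence imaging after fixation; Times: 48 h induction, 1 h compound, 30 min dex at 37 °C; Read-out: per-cell GR-EGFP intensity, nucleus versus surrounding cytoplasmic ring, well-averaged.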
# Ins promoter up – MIN6 insulin promoter up-regulation; MIN6 insulin promoter-GFP reporter, high-content imaging; stronger effect = higher value; z-score at 5 µM; actives 0.3% (n = 190,000);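 active = z-score above 3 at 5 µM with at least 500 cells counted in the well; inconclusive = wells under 500 cells, flagged as cytotoxic or low count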
# Numbers stand for hits; – = inactive; ? = inconclusive; · = no result given; + = active, no number.
SMILES,Insulin prom inh,Furin inh,Autophagy mod,HSV augment,Dynein cargo inh,Ins promoter up
COc1ccc(C2C(C(=O)c3ccccc3)=C(C)Nc3nc4ccccc4n32)c(OC)c1 (stereo not given),–,–,–,·,–,3.79
COc1ccc(OC)c(C2C(C(=O)N(C)C)=C(C)Nc3nc4ccccc4n32)c1 (stereo not given),–,–,–,–,–,–
CCOc1nc(NC(=O)NS(=O)(=O)c2ccccc2F)nc(-c2ccccc2)n1,90.9,–,–,–,–,–
CN(C)c1ccc(P(=O)(OC2CCCCC2)C(O)c2ccncc2)cc1 (stereo not given),·,–,·,–,–,–
COc1ccc(N(CN2C(=O)C3CCCCC3C2=O)C(=O)c2ccco2)cc1 (stereo not given),·,–,·,–,–,–
Cc1ccc(S(=O)(=O)N2CCC(C(=O)N3CCC[C@H]3C(=O)NCc3ccco3)CC2)cc1,–,–,+,–,–,–
O=C(NCCN1CCN(c2ccccc2)CC1)C1CCN(S(=O)(=O)c2cccc3nsnc23)CC1,–,–,–,–,–,·
CS(=O)(=O)NCCCNc1c(Cl)cccc1[N+](=O)[O-],74.1,–,–,–,–,–
Cc1cc(C)c2ccc3c(C)c(C)nc3c2[nH]1,·,–,+,–,–,–
Cc1cccc2cc(C(c3nnnn3CC3CCCO3)N3CCCC4(CCCCC4)C3)c(=O)[nH]c12 (stereo not given),·,–,+,–,–,–
COc1ccc(-c2csc(/C(C#N)=C/Nc3cc4oc5ccccc5c4cc3OC)n2)cc1,–,–,+,–,–,·
CC(C)(C)n1nc2c(c1NC(=O)c1ccccc1F)CS(=O)C2 (stereo not given),·,–,+,–,–,–
CCOC(=O)C1=C(CSc2nc(-c3ccncc3)ccc2C#N)OC(N)=C(C#N)C1c1cccnc1 (stereo not given),·,–,–,–,–,–
CCN(CC)C(=S)SC1CCCCN(C(=O)c2ccccc2)C1=O (stereo not given),·,–,·,–,–,–
COc1cccc(/C(O)=C/c2nc3ccc(C(=O)NCCc4cccc(C)c4)cc3[nH]c2=O)c1,·,–,+,–,–,–
O=C1C2C3c4ccccc4C(c4ccccc43)C2C(=O)N1c1ccncc1 (stereo not given),·,–,+,–,–,–
O=C1C2C3C=CC(C3)C2C(=O)N1CCCCCCN1C(=O)C2C3C=CC(C3)C2C1=O (stereo not given),–,–,–,–,–,–
COc1ccc(CCNC(=O)CCN2C(=O)c3cccc4cccc(c34)C2=O)cc1OC,·,–,–,–,–,–
CCOC(=O)c1[nH]c(C)c(C(=O)c2cc(F)ccc2F)c1C,70,–,+,·,–,–
Oc1c(N=Nc2ccccn2)ccc2ccccc12,–,–,+,–,–,?
CCOc1ccc(OCC(O)CNC2CCN(Cc3ccccc3)CC2)cc1 (stereo not given),·,–,–,–,–,–
Cc1cccc(C(C)(C)C)c1OCCn1ccnc1,89.0,–,–,–,–,·
CCc1ccc(OC(C)c2nnc(SCC(=O)Nc3ncccc3C)n2C)cc1 (stereo not given),–,–,–,–,–,·
COc1ccc(S(=O)(=O)N2CCOC2CNC(=O)C(=O)NCCc2ccc(OC)c(OC)c2)cc1 (stereo not given),–,–,+,–,–,–
N#Cc1nc(N2CCOCC2)nc(N2CCOCC2)n1,·,–,–,–,–,3.26
SMILES,Insulin prom inh,Furin inh,Autophagy mod,HSV augment,Dynein cargo inh,Ins promoter up
O=C(Cn1c2ccccc2c(=O)c2ccccc21)N/N=C/c1cc([N+](=O)[O-])ccc1N1CCCCC1,·,–,+,–,–,–
COc1cccc(C(=O)Nc2cc(-c3cn4cccnc4n3)ccc2C)c1,·,–,–,–,–,–
COc1cc(/C=C2\SC(=O)N(CCNC(=O)c3sc4cc(F)ccc4c3Cl)C2=O)cc(OC)c1OC,·,–,+,–,–,–
COc1ccccc1NC(=O)c1ccc(-c2ccc(Br)cc2)o1,–,–,–,–,–,–
CCOC(=O)CSc1cccc2cccnc12,–,–,+,–,–,–
Cc1cccc(Cl)c1OCCCCn1ccnc1,–,–,–,–,–,–
CC(=O)N1N=C(c2cccs2)CC1c1cc2cc(C)ccc2nc1Cl (stereo not given),·,–,·,–,–,–
O=C(CN1CCN(c2ccccc2)CC1)Nc1ccccc1C(F)(F)F,88,–,–,–,–,–
CCC(=O)Nc1cc(C)c(NC(=O)C23CC4CC(CC(C4)C2)C3)cn1,75.7,–,–,–,–,·
COc1ccc(S(=O)(=O)NCC2CCCN(C(=O)c3sccc3C)C2)cc1 (stereo not given),·,–,+,–,–,–
COc1ccc(C(=O)CSc2nnc3n2CCCN3C(=O)Nc2ccccc2)cc1,·,–,·,–,–,–
COc1ccc(CN2CCN(CCc3ccccc3)C(CCO)C2)c(O)c1 (stereo not given),·,–,–,–,–,–
CN(/N=C/c1cccnc1)c1cnc2ccccc2n1,78,–,–,–,–,–
COc1cc2c(OC(C)=O)c3c(c(-c4ccc5c(c4)OCO5)c2cc1OC)C(=O)OC3,·,–,+,–,–,–
CC(Oc1ccccc1F)C(=O)NNC(=O)c1cc2ccccc2o1 (stereo not given),·,–,–,–,–,·
CCCn1nnc(NC(=O)COc2ccc(Cl)cc2)n1,–,–,–,–,–,–
CC(=O)c1ccc(N(C(=O)c2csnn2)C(C(=O)NC(C)(C)C)c2cccs2)cc1 (stereo not given),·,–,–,–,–,–
CCCCC(=O)Nc1ccc2c(c1)nc1n2CCSC1,·,–,–,–,–,3.16
CC(C)c1cc(=O)oc2c3c4c(cc12)CCCN4CCC3,·,–,–,?,–,·
CCOC(=O)C(C)Sc1nc(=O)n2cccc(C)c2n1 (stereo not given),·,–,–,–,–,–
COc1ccc(C(CCN)Cc2ccccc2)cc1 (stereo not given),·,–,–,–,–,–
COc1ccccc1-n1c(SCC(=O)N2CCc3ccccc32)nc2c(c1=O)SCC2,·,–,–,–,–,·
O=C(/C=C/c1cccs1)c1cc(Br)ccc1OC(=O)N1CCOCC1,–,–,–,–,-4.91,–
CCCN=Cc1ccc(O)cc1,–,–,–,–,–,·
COc1ccc(CCN2C(=O)c3cccc4c(C(=O)N5CCCCC5)ccc(c34)C2=O)cc1OC,·,–,+,–,–,–
SMILES,Insulin prom inh,Furin inh,Autophagy mod,HSV augment,Dynein cargo inh,Ins promoter up
Clc1ccccc1/C=C/C=N/Nc1nc(N2CCOCC2)nc(N2CCOCC2)n1,·,–,–,–,–,–
C/C(=N/NC(=O)CNC(=O)c1cccs1)c1ccco1,·,–,·,–,–,–
CC1CCCC(NC(=O)COC(=O)c2ccccc2NC(=O)c2ccco2)C1C (stereo not given),–,–,–,–,–,–
COc1ccc(-c2nnn(CCc3nn[nH]n3)n2)cc1,75.0,–,–,–,–,·
O=C(NCc1ccc(F)cc1)c1ccc2c(c1)S(=O)(=O)c1ccccc1C2=O,·,·,·,–,·,·
Nc1nc(N2CCCCC2)c(C=O)c(N2CCCCC2)n1,·,–,+,–,–,–
